Measured values collected from several papers.
Compare with care: the assays were run in different laboratories.
Route: intravenous

Structure (SMILES) | test system | conditions | endpoint | result
O=C1c2cc(COc3ccccc3)nn2CCC1c1ccc(F)cc1 (stereo not drawn) | male Sprague-Dawley rat, plasma | 0.2 mg/kg | clearance | 120 mL/min/kg
CCCC[C@@H]1NC(=O)[C@H](Cc2ccc(O)cc2)NC(=O)[C@@H]2CCCN2C(=O)[C@H](CC(=O)O)NC(=O)[C@H](C)NC(=O)[C@H](Cc2ccccc2)NC(=O)[C@@H]2CSCCC(=O)N3CN(CN(C3)C(=O)CCSC[C@@H](C(=O)N[C@@H](CNC(=O)CCc3cn(CCOCCOCCOCCN(CCOCCOCCOCCC(=O)N[C@H]4CSCCC(=O)N5CN6CN(C5)C(=O)CCSC[C@H](NC(=O)[C@@H](CC(=O)O)NC(=O)[C@H](Cc5cccc7ccccc57)NC(=O)[C@@H]5CCCN5C4=O)C(=O)N[C@@H](CCSC)C(=O)N[C@@H](CCCCNC(=N)N)C(=O)N[C@@H](CC(=O)O)C(=O)N[C@@H](Cc4c[nH]c5ccccc45)C(=O)N[C@@H](CO)C(=O)N[C@@H]([C@@H](C)O)C(=O)N4CCC[C@H]4C(=O)N4C[C@H](O)C[C@H]4C(=O)N[C@@H](Cc4c[nH]c5ccccc45)C(=O)N[C@H](C(N)=O)CSCCC6=O)CCOCCOCCOCCn4cc(CCC(=O)NC[C@H](NC(=O)[C@@H]5CSCCC(=O)N6CN7CN(C6)C(=O)CCSC[C@H](NC(=O)[C@H](Cc6ccc(O)cc6)NC(=O)[C@@H]6CCCN6C(=O)[C@@H](C)NC(=O)[C@H](CCC(=O)O)NC(=O)[C@@H]6CCCN6C(=O)[C@H](CC(C)(C)C)NC(=O)[C@@H](NC(C)=O)CSCCC7=O)C(=O)N[C@@H](Cc6ccccc6)C(=O)N[C@@H](C)C(=O)N[C@@H](CC(=O)O)C(=O)N6CCC[C@H]6C(=O)N[C@@H](Cc6ccc(O)cc6)C(=O)N[C@@H](CCCC)C(=O)N5)C(N)=O)nn4)nn3)C(N)=O)NC1=O)C(=O)CCSC[C@H](NC(C)=O)C(=O)N[C@@H](CC(C)(C)C)C(=O)N1CCC[C@H]1C(=O)N[C@@H](CCC(=O)O)C(=O)N[C@H](C)C(=O)N1CCC[C@H]1C(=O)N[C@@H](Cc1ccc(O)cc1)C(=O)N2 | rat, plasma | 2 mg/kg | clearance | 8.7 mL/min/kg
CCCCCCCC(=O)N[C@@H](CCCCN)C(=O)N[C@@H](CCCCN)C(=O)N[C@@H](C)C(=O)N[C@@H](CC(C)C)C(=O)N[C@@H](CCCCN)C(=O)N[C@@H](CC(C)C)C(=O)N[C@@H](C)C(=O)N[C@@H](CCCCN)C(=O)N[C@@H](CCCCN)C(=O)N1CCC[C@H]1C(=O)N[C@@H](CC(C)C)C(=O)N[C@@H](CCCCN)C(=O)N[C@@H](CC(C)C)C(=O)N[C@@H](CC(C)C)C(=O)N[C@@H](CCCCN)C(N)=O | male Sprague-Dawley rat, blood | 3 mg/kg, infusion | clearance | 192 mL/min/kg
Cc1cc(C)nc(Nc2ncc(C(=O)NCCc3c(C)[nH]c4ccccc34)cn2)c1 | Sprague-Dawley rat, plasma | – | clearance | 81 mL/min/kg
CCCC[C@@H]1NC(=O)[C@H](Cc2ccc(O)cc2)NC(=O)[C@@H]2CCCN2C(=O)[C@H](CC(=O)O)NC(=O)[C@H](C)NC(=O)[C@H](Cc2ccccc2)NC(=O)[C@@H]2CSCCC(=O)N3CN(CN(C3)C(=O)CCSC[C@H](NC(C)=O)C(=O)N[C@@H](CC(C)(C)C)C(=O)N[C@@H](CCC(=O)O)C(=O)N[C@@H](CCC(=O)O)C(=O)N[C@H](CCCCNC(=O)CCc3cn(CCOCCOCCOCCN(CCOCCOCCOCCC(=O)N[C@H]4CSCCC(=O)N5CN6CN(C5)C(=O)CCSC[C@H](NC(=O)[C@@H](CC(=O)O)NC(=O)[C@H](Cc5cccc7ccccc57)NC(=O)[C@@H]5CCCN5C4=O)C(=O)N[C@@H](CCSC)C(=O)N[C@@H](CCCCNC(=N)N)C(=O)N[C@@H](CC(=O)O)C(=O)N[C@@H](Cc4c[nH]c5ccccc45)C(=O)N[C@@H](CO)C(=O)N[C@@H]([C@@H](C)O)C(=O)N4CCC[C@H]4C(=O)N4C[C@H](O)C[C@H]4C(=O)N[C@@H](Cc4c[nH]c5ccccc45)C(=O)N[C@H](C(N)=O)CSCCC6=O)CCOCCOCCOCCn4cc(CCC(=O)NCCCC[C@H]5NC(=O)[C@H](CCC(=O)O)NC(=O)[C@H](CCC(=O)O)NC(=O)[C@H](CC(C)(C)C)NC(=O)[C@@H](NC(C)=O)CSCCC(=O)N6CN7CN(C6)C(=O)CCSC[C@H](NC(=O)[C@H](Cc6ccc(O)cc6)NC(=O)[C@@H]6CCCN6C5=O)C(=O)N[C@@H](Cc5ccccc5)C(=O)N[C@@H](C)C(=O)N[C@@H](CC(=O)O)C(=O)N5CCC[C@H]5C(=O)N[C@@H](Cc5ccc(O)cc5)C(=O)N[C@@H](CCCC)C(=O)N[C@H](C(N)=O)CSCCC7=O)nn4)nn3)C(=O)N3CCC[C@H]3C(=O)N[C@@H](Cc3ccc(O)cc3)C(=O)N2)C(=O)CCSC[C@@H](C(N)=O)NC1=O | rat, plasma | 2 mg/kg | clearance | 11 mL/min/kg
N=c1c2c(-c3ccccc3)c(-c3ccccc3)n(Cc3ccccc3)c2ncn1[C@H]1CC[C@H](O)CC1 | male Sprague-Dawley rat, plasma | 2 mg/kg, single dose | clearance | 19.6 mL/min/kg
CN(C)C(=O)Oc1cc(OC(=O)N(C)C)cc(-c2cc3ccc(O)cc3o2)c1 | male rat, plasma | 5 mg/kg | clearance | 140 mL/min/kg
Cn1cnc(Cn2c(=O)[nH]/c(=N\c3cc4cn(C)nc4cc3Cl)n(Cc3cc(F)c(F)cc3F)c2=O)n1 | male Sprague-Dawley rat, plasma | 5 mg/kg | clearance | 1.03 mL/min/kg
C[C@H](C(=O)N[C@H]1COc2ccccc2[C@@H]1S(C)(=O)=O)c1ccc(F)cc1 | male Sprague-Dawley rat, plasma | 0.5 mg/kg | clearance | 10 mL/min/kg
[2H]C([2H])(c1cc(F)c(F)cc1F)n1c(=O)n(Cc2ncn(C)n2)c(=O)[nH]/c1=N\c1cc2cn(C)nc2cc1Cl | male Sprague-Dawley rat, plasma | 5 mg/kg | clearance | 1.11 mL/min/kg
CCCC[C@@H]1NC(=O)[C@H](Cc2ccc(O)cc2)NC(=O)[C@@H]2CCCN2C(=O)[C@H](CC(=O)O)NC(=O)[C@H](C)NC(=O)[C@H](Cc2ccccc2)NC(=O)[C@@H]2CSCCC(=O)N3CN(CN(C3)C(=O)CCSC[C@@H](C(=O)N[C@@H](C)C(N)=O)NC1=O)C(=O)CCSC[C@H](NC(=O)[C@H](C)NC(C)=O)C(=O)N[C@@H]([C@@H](C)CC)C(=O)N[C@@H](CCC(=O)O)C(=O)N[C@@H](CCC(=O)O)C(=O)N[C@H](CCCCNC(=O)CCc1cn(CCOCCOCCOCCN(CCOCCOCCOCCC(=O)N[C@H]3CSCCC(=O)N4CN5CN(C4)C(=O)CCSC[C@H](NC(=O)[C@@H](CC(=O)O)NC(=O)[C@H](Cc4cccc6ccccc46)NC(=O)[C@@H]4CCCN4C3=O)C(=O)N[C@@H](CCSC)C(=O)N[C@@H](CCCCNC(=N)N)C(=O)N[C@@H](CC(=O)O)C(=O)N[C@@H](Cc3c[nH]c4ccccc34)C(=O)N[C@@H](CO)C(=O)N[C@@H]([C@@H](C)O)C(=O)N3CCC[C@H]3C(=O)N3C[C@H](O)C[C@H]3C(=O)N[C@@H](Cc3c[nH]c4ccccc34)C(=O)N[C@H](C(N)=O)CSCCC5=O)CCOCCOCCOCCn3cc(CCC(=O)NCCCC[C@H]4NC(=O)[C@H](CCC(=O)O)NC(=O)[C@H](CCC(=O)O)NC(=O)[C@H]([C@@H](C)CC)NC(=O)[C@@H](NC(=O)[C@H](C)NC(C)=O)CSCCC(=O)N5CN6CN(C5)C(=O)CCSC[C@H](NC(=O)[C@H](Cc5ccc(O)cc5)NC(=O)[C@H](CCC(N)=O)NC4=O)C(=O)N[C@@H](Cc4ccccc4)C(=O)N[C@@H](C)C(=O)N[C@@H](CC(=O)O)C(=O)N4CCC[C@H]4C(=O)N[C@@H](Cc4ccc(O)cc4)C(=O)N[C@@H](CCCC)C(=O)N[C@H](C(=O)N[C@@H](C)C(N)=O)CSCCC6=O)nn3)nn1)C(=O)N[C@@H](CCC(N)=O)C(=O)N[C@@H](Cc1ccc(O)cc1)C(=O)N2 | rat, plasma | 2 mg/kg | clearance | 9.8 mL/min/kg
O=C(O)CCCO | male Sprague-Dawley rat, urine | 600 mg/kg | renal clearance | 1.89 mL/min/kg
